Assay results as given in ChEMBL document CHEMBL1141798, “Antitubercular constituents from the stem wood of Cinnamomum kotoense” (2005).
≈ marks a conversion by molar mass, not a printed value.

These compounds were tested on Mycobacterium tuberculosis (assay: Antitubercular activity against Mycobacterium tuberculosis 90-221387).
Format: functional
How it was run: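 Agar proportion method on Middlebrook 7H10 with OADC; compounds serially diluted into molten agar (50-56 °C) to final 100 to 0.8 µg/mL. Inoculum from colonies in 7H9 broth, adjusted to McFarland no. 1, diluted 10-2; 33 µL spotted per quadrant. Incubated 35 °C, 10% CO2, 2 weeks; MIC = lowest concentration completely inhibiting growth.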

First: CC(=O)c1ccc(C)o1
Second: O=C(O)c1ccc(O)c(O)c1 [PROTOCATECHUIC ACID]
The MIC of the first is 2-fold lower: 323 µM (≈ 40 µg/mL) for the first, 649 µM (≈ 100 µg/mL) for the second.

First: COc1cc(OC)c2c(c1)O[C@H](c1ccc(O)c(OC)c1)[C@H](O)C2
Second: COc1cc([C@H]2OC[C@H]3[C@@H]2CO[C@@H]3c2cc(OC)c(O)c(OC)c2)cc(OC)c1O (racemic) [SYRINGARESINOL]
The MIC of the first is 1.6-fold lower: 151 µM (≈ 50.1 µg/mL) for the first, 239 µM (≈ 100 µg/mL) for the second.

First: O=Cc1ccc(O)cc1 [4-HYDROXYBENZALDEHYDE]
Second: COc1cc(C=O)ccc1O [VANILLIN]
The MIC of the first is 4.5-fold higher: 369 µM (≈ 45 µg/mL) for the first, 82.2 µM (≈ 12.5 µg/mL) for the second.

Compared with `O=C(O)c1ccccc1` [BENZOIC ACID], `COc1cc(C=O)cc(OC)c1O` [SYRINGALDEHYDE] is 2.4-fold lower in MIC: 328 µM (≈ 40 µg/mL) for the first, 137 µM (≈ 25 µg/mL) for the second.

First: CCCCCCCCCCCC(=O)O [DODECANOATE]
Second: C=C1OC(=O)/C(=C/CCCCCCCCCCCCC)[C@@H]1O [ISOOBTUSILACTONE A]
The MIC of the first is 2.8-fold higher: 62.5 µM (≈ 12.5 µg/mL) for the first, 22.5 µM (≈ 6.93 µg/mL) for the second.

Compared with `CCCCCCCCCCCCCCCCCCCCCCCCCCCC(O)O` [KOTODIOL], `CCCCCCCCCCCCC/C=C1/C(=O)O[C@@]2(C)O[C@H](CCCCCCCCCCCCC)O[C@@H]12` [KOTOLACTONE A] is 2.9-fold lower in MIC: 117 µM (≈ 50.1 µg/mL) for the first, 40.1 µM (≈ 20.9 µg/mL) for the second.

Compared with `C#CCCCCCCCCC/C=C1/C(=O)O[C@@H](C)[C@H]1O` [LINCOMOLIDE B], `CO[C@H]1/C=C/O[C@@]2(C)Oc3c(C)c(O)c4c(O)c(c(/C=N/N5CCN(C)CC5)c(O)c4c3C2=O)NC(=O)/C(C)=C\C=C\[C@H](C)[C@H](O)[C@@H](C)[C@@H](O)[C@@H](C)[C@H](OC(C)=O)[C@@H]1C` [RIFAMPIN] is 42-fold lower in MIC: 10.2 µM (≈ 2.83 µg/mL) for the first, 0.24 µM (≈ 0.198 µg/mL) for the second.
